This passage reports yeast fitness results from the RNAGym collection of RNA variant scans (doi:10.1126/science.aae0568).

This sample holds only a part of the variants without activity.

The chains are these.
B1: tRNA (parent)
chain: GUUCCGUUGGCGUAAUGGUAACGCGUCUCCCUCCUAAGGAGAAGACUGCGGGUUCGAGUCCCGUACGGAACG

In this data set the parent is B1. In words: yeast fitness relative to wild type (ratio to wild type); higher = fitter; tRNA-Arg(CCU), competitive growth, 37 C, YPD. Summed up:
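Changes in genotype frequencies gave Darwinian fitness relative to wild type. Frequencies were read by 100-nucleotide paired-end sequencing of gene amplicons before and after pooled Saccharomyces cerevisiae strains, carrying tRNA-Arg(CCU) gene variants at the native locus, were competed in YPD at 37°C for 24 hours in six replicates. A genotype was kept only with ≥ 100 starting reads, and estimates < 0.5 were set to 0.5.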
For G10A U64C A69U, the yeast fitness worked out at 0.542.

Regarding G10C A45C U59C, the yeast fitness is at most 0.5.

G10A U47A A65C: the yeast fitness is at most 0.5.

In the case of G10A C31A U32C G41C, the yeast fitness is at most 0.5.

For G10C A14U U19A C22U U59G A65C, the yeast fitness was at most 0.5.

In the case of G10A C49U A69U, the yeast fitness is at most 0.5.

Turning to G10C A14G C24A A70U, the yeast fitness was at most 0.5.

As to G10C A45G A65C A69C, the yeast fitness turned out to be 0.571.

For the variant G10C A36U C66U A70C, the yeast fitness was at most 0.5.

On to G10A U19A G44C C49U G67C, for which the yeast fitness was at most 0.5.

Consider G10A G51C G58U, for which the yeast fitness was at most 0.5.

For G10A U16A G68A, the yeast fitness was 0.567.

As for G10C A14U U19A C22U U47C, the yeast fitness was at most 0.5.

With G10C C11G C24G G48C, the yeast fitness was at most 0.5.

For G10A G44C A65C G67A, the yeast fitness was at most 0.5.

On to G10C A20G C24U G38C A57C G63C, for which the yeast fitness is at most 0.5.

On to G10C A15G U35A G44A A69U, for which the yeast fitness was at most 0.5.

As to G10C A15C A21C A69U, the yeast fitness was at most 0.5.

With G10C C24A G52A, the yeast fitness was at most 0.5.

G10A U16A G52A A65U: the yeast fitness was at most 0.5.

Take G10C A40U G50A: the yeast fitness was at most 0.5.

As to G10C A45U G48A C55A, the yeast fitness was at most 0.5.

Regarding G10A G51A, the yeast fitness came to 0.691.

For G10A U35A A37G A43U A45C, the yeast fitness is at most 0.5.

With G10A G50A U59G C62A, the yeast fitness is at most 0.5.

Turning to G10C A43G G52C C62U G63A, the yeast fitness worked out at 0.531.

With G10A U32G, the yeast fitness was at most 0.5.

In the case of G10A C34A U35A U54C, the yeast fitness worked out at 0.522.

On to G10A U54A C55G, for which the yeast fitness was at most 0.5.

For the variant G10A U16G, the yeast fitness amounted to 0.611.

For the variant G10C A14U C22U C24G U35C G56C U64A, the yeast fitness was at most 0.5.

On to G10A U26A C27U C29A G48A C62A, for which the yeast fitness is at most 0.5.

For G10A G18A C33U A37C A40U, the yeast fitness was at most 0.5.

In the case of G10A G18C C24U C30G C62U, the yeast fitness is at most 0.5.

Regarding G10A U13A C24U A70C, the yeast fitness was at most 0.5.

On to G10C A14U U19A C22U G68A, for which the yeast fitness is at most 0.5.

On to G10C A14U G56A, for which the yeast fitness was at most 0.5.

For G10C A15U, the yeast fitness was found to be 0.691.

On to G10C A14U A20U C31A C55G G56C, for which the yeast fitness is at most 0.5.

With G10A U26A G63A, the yeast fitness was at most 0.5.

Regarding G10A U16C A36G G48C, the yeast fitness is at most 0.5.

For the variant G10A C31A G38C G44A A65G, the yeast fitness was at most 0.5.

Turning to G10A G12A, the yeast fitness was 0.805.

As to G10A U16A C31A G51A A70U, the yeast fitness is at most 0.5.

Take G10A G25A G41C A57G: the yeast fitness is at most 0.5.

For the variant G10C A21G C30A G38C C46U A70C, the yeast fitness amounted to 0.869.

G10A G25A A40C C55G C61A: the yeast fitness was at most 0.5.

Turning to G10A C30A G48A, the yeast fitness was 0.559.

G10C C11U C30G G48A U54A G68U: the yeast fitness is at most 0.5.

In the case of G10A C61G C66U A69U, the yeast fitness was at most 0.5.

On to G10A U13G A43U U53C, for which the yeast fitness was at most 0.5.

In the case of G10A C30U C33G U64C, the yeast fitness is 0.662.

Turning to G10C A14U G67A, the yeast fitness was at most 0.5.

On to G10C C11U C30G G48A U54A, for which the yeast fitness amounted to 0.693.

In the case of G10C C22U A42U C60G, the yeast fitness is at most 0.5.

Take G10C C22G C29A G41A C46U A65C: the yeast fitness was at most 0.5.

Take G10A U35C A45G C49G G56A A65C: the yeast fitness was at most 0.5.

On to G10C C22A C24G A70C, for which the yeast fitness amounted to 0.531.

For G10C A36G A57U, the yeast fitness was at most 0.5.

Consider G10C C22G C30U C55U, for which the yeast fitness is at most 0.5.

Regarding G10C C22U A65C, the yeast fitness was at most 0.5.

In the case of G10A G25A G41C U54G C61U, the yeast fitness worked out at 0.551.

With G10A G38C, the yeast fitness was 0.549.

In the case of G10A G68U, the yeast fitness came to 0.75.

As to G10A G68A, the yeast fitness turned out to be 0.753.

Regarding G10C C22A C29G C49G, the yeast fitness is at most 0.5.

With G10C A21G C30A G38C C46U, the yeast fitness turned out to be 0.681.

As to G10A C34U A43G, the yeast fitness was at most 0.5.

For the variant G10C A21G C22U C46U G56C, the yeast fitness is 0.58.

As to G10A G63A, the yeast fitness was 0.698.

Regarding G10A C33G A43G G58A G67A A69U, the yeast fitness was 0.543.

For G10A U35A, the yeast fitness amounted to 0.62.

For G10A U35G, the yeast fitness is at most 0.5.

In the case of G10A U35C, the yeast fitness came out at 0.582.

As to G10A G39C, the yeast fitness worked out at 0.763.

For the variant G10A C31U C34A A40G A65U, the yeast fitness was at most 0.5.

With G10C A15G G58C, the yeast fitness was 0.559.

As for G10A U16A C31A A42G A43G G68C, the yeast fitness is at most 0.5.

Turning to G10A U32C G63A, the yeast fitness was at most 0.5.

For G10C C24G C27U C33U G50C G68A, the yeast fitness was at most 0.5.

In the case of G10A G52A A57G C66U, the yeast fitness is at most 0.5.

For the variant G10A C30U C33G, the yeast fitness was 0.538.

On to G10A U47C C62U, for which the yeast fitness is 0.566.

G10A U26A C27U C29A A65G G68C: the yeast fitness came to 0.563.
